In assay [1] the test system is ACHN. In words: Cytotoxicity against human ACHN cells assessed as growth inhibition after 72 hrs by SRB assay. It counts as functional. In outline: (§1)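 SRB assay per NCI protocol: 2 × 10^3 cells/well seeded, compounds in DMSO/media added next day (day 0) in quadruplicate at 1 nM–10 μM final, DMSO <0.1%. After 72 h, TCA fixation overnight at 4°C, 0.4% SRB 1 h, dye dissolved in 10 mM Tris, A690 read; day 0 absorbance subtracted. GI50 = concentration giving 50% drop in net growth, mean of three experiments.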
For orientation: In SRB staining, fixed cells bind dye roughly in proportion to their protein.

For assay [2], the system named is NCI-H23. In words: Cytotoxicity against human NCI-H23 cells assessed as growth inhibition after 72 hrs by SRB assay. The following applies: Homo sapiens, NCI-H23, 72 h. Type of assay: functional. In short, it runs like this:
as §1

Assay [3] has as its system NUGC-3. In words: Cytotoxicity against human NUGC3 cells assessed as growth inhibition after 72 hrs by SRB assay. As to conditions: Homo sapiens, NUGC-3, 72 h. Type of assay: functional. In outline:
as §1

Assay [4] concerns PC-3. In words: Cytotoxicity against human PC3 cells assessed as growth inhibition after 72 hrs by SRB assay. It counts as functional. The following applies: Homo sapiens, PC-3, 72 h. In short, it runs like this:
as §1

The subject of assay [5] is HCT-15. In words: Cytotoxicity against human HCT15 cells assessed as growth inhibition after 72 hrs by SRB assay. It counts as functional. The following applies: Homo sapiens, HCT-15, 72 h. In short, it runs like this: as §1
Assay [6] relates to MDA-MB-231. In words: Cytotoxicity against human MDA-MB-231 cells assessed as growth inhibition after 72 hrs by SRB assay. Type of assay: functional. In short, it runs like this: as §1
The target in assay [7] is T1, DNA topoisomerase 1 (Homo sapiens) (UniProt P11387).
T1 sequence (whole entry): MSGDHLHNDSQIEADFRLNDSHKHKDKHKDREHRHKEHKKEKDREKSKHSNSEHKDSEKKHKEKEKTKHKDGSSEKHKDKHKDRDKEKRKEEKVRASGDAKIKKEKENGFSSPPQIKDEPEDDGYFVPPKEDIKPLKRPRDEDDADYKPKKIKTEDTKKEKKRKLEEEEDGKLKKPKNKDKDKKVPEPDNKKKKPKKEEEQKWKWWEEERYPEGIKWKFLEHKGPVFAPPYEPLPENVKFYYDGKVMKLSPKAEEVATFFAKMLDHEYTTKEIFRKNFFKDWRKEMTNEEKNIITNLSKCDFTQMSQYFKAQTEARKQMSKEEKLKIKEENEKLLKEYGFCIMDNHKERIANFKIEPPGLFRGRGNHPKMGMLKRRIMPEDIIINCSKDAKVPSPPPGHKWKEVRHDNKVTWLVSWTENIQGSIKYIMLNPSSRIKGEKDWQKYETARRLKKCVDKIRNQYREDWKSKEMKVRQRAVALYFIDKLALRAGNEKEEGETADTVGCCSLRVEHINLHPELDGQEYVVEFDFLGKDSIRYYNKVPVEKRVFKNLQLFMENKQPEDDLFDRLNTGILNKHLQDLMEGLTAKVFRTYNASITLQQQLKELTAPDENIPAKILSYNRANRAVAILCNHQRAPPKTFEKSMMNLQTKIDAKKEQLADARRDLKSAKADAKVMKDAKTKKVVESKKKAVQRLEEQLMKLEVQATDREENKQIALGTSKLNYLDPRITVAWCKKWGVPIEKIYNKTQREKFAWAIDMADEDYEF
In words: Inhibition of recombinant human DNA topoisomerase 1 at 20 uM using supercoiled pBR322 DNA as substrate after 30 mins by densitometric analysis relative to control. In outline:
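Relaxation of 100 ng supercoiled pBR322 by 1 unit recombinant human topo I, 37 °C for 30 min, in 10 mM Tris-HCl pH 7.9, 150 mM NaCl, 0.1% BSA, 1 mM spermidine, 5% glycerol. Stopped with sarcosyl solution, run on 1% agarose/TAE at 15 V for 7 h, ethidium bromide stained, bands quantified by densitometry. Camptothecin as positive control. Compounds first screened at 100 μM; those over 30% inhibition retested at 20 μM.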

In assay [8] the target is T1, DNA topoisomerase 1 (Homo sapiens). In words: Potency index, ratio of test compound activity to camptothecin activity for recombinant human DNA topoisomerase 1 at 100 uM.
Assay [9] has as its target DNA topoisomerase 2-alpha (Homo sapiens) (UniProt P11388). The experiment in a line: Inhibition of recombinant human DNA topoisomerase 2-alpha at 100 uM using supercoiled pBR322 DNA as substrate after 30 mins by densitometric analysis relative to control. In outline: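 200 ng supercoiled pBR322 with 4 units human topo IIα, 30 min at 30 °C, in 10 mM Tris–HCl pH 7.9, 50 mM NaCl, 5 mM MgCl2, 1 mM EDTA, 1 mM ATP, 15 μg/mL BSA. Stopped with EDTA, run on 1% agarose/TAE at 60 V for 1 h, bands quantified by densitometry. Etoposide as positive control. Screening at 100 μM; above 30% inhibition, retested at 20 μM.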

Where “and” joins values, the source holds several entries; their conditions need not be identical. Equal values may be shown once.

One may read the GI50 as the concentration at which growth is held to half of that of the control. As a reminder, the inhibition is the relative decrease from the control value, in per cent.

Sequence of DNA topoisomerase 2-alpha (Homo sapiens) (P11388 whole entry): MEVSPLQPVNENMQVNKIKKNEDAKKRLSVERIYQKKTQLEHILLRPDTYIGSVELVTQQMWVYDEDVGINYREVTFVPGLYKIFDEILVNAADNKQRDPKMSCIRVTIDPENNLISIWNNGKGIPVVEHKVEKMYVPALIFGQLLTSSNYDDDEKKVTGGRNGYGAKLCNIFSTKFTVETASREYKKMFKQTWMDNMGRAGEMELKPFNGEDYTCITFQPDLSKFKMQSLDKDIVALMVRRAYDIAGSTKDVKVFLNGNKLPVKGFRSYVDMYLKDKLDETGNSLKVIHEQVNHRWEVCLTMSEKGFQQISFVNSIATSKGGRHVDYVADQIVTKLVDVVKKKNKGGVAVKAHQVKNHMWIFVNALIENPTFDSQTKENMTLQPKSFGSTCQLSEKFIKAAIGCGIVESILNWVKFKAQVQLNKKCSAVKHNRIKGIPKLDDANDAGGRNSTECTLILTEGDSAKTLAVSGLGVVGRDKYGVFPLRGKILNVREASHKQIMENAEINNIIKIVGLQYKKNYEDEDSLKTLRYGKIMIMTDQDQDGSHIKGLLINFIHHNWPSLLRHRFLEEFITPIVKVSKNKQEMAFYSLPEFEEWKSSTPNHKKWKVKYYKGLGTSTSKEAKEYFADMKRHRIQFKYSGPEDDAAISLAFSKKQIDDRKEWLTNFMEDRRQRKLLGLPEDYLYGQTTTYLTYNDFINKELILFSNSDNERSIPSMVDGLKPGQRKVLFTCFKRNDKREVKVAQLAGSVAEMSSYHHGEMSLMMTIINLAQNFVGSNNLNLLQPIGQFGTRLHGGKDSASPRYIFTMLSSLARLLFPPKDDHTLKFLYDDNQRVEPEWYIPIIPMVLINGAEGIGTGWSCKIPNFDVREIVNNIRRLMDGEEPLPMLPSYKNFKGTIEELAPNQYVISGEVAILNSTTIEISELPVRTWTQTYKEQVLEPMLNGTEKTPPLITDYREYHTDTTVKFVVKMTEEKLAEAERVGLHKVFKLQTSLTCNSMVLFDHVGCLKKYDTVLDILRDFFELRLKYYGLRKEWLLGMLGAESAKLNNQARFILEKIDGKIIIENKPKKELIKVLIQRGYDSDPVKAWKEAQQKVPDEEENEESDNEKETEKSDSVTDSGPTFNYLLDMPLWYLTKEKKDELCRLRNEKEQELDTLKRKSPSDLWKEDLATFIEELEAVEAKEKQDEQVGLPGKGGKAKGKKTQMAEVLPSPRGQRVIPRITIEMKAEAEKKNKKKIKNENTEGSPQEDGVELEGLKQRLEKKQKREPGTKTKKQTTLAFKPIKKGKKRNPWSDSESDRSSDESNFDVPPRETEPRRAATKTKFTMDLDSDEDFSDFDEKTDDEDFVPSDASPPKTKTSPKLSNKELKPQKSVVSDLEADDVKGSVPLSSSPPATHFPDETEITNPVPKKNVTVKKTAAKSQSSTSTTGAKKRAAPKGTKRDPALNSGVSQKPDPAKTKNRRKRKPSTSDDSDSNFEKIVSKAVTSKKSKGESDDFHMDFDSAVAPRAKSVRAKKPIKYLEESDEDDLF

As to `Cc1c2c(nc3cnc4ccccc4c13)-c1cc(C(C)(C)C)cc(C(C)(C)C)c1OC2`, the 50% growth inhibitory concentration (GI50) in assay [1] (Homo sapiens, ACHN, 72 h) is greater than 10 µM; in assay [2], greater than 10 µM; in [3], greater than 10 µM; in assay [4] it was greater than 10 µM; in assay [5], greater than 10 µM; in assay [6] (Homo sapiens, MDA-MB-231, 72 h), greater than 10 µM.

In the case of `CC(C)(C)c1cc2c(c(C(C)(C)C)c1)OCc1cc3c(cnc4ccccc43)nc1-2`, the GI50 is greater than 10 µM in [1] (Homo sapiens, ACHN, 72 h); greater than 10 µM in [2]; greater than 10 µM in assay [3]; greater than 10 µM in assay [4]; greater than 10 µM in [5]; greater than 10 µM in assay [6] (Homo sapiens, MDA-MB-231, 72 h).

Regarding `Cc1c2c(nc3cnc4ccccc4c13)-c1cc(Cl)ccc1OC2`, the GI50 was greater than 10 µM in [1] (Homo sapiens, ACHN, 72 h); greater than 10 µM in assay [2]; greater than 10 µM in assay [3]; greater than 10 µM in [4]; greater than 10 µM in [5]; greater than 10 µM in assay [6] (Homo sapiens, MDA-MB-231, 72 h).

`Cc1c2c(nc3cnc4ccccc4c13)-c1cc(Cl)cc(Cl)c1OC2`: the GI50 in [1] (Homo sapiens, ACHN, 72 h) was greater than 10 µM; in assay [2] it was greater than 10 µM; in assay [3], greater than 10 µM; in assay [4], greater than 10 µM; in assay [5] it was greater than 10 µM; in assay [6] (Homo sapiens, MDA-MB-231, 72 h), greater than 10 µM.

For `COc1ccc(Br)c2c1OCc1c-2nc2cnc3ccccc3c2c1C`, the GI50 in assay [1] (Homo sapiens, ACHN, 72 h) is greater than 10 µM; in assay [2], greater than 10 µM; in [3] it was greater than 10 µM; in assay [4] it was greater than 10 µM; in assay [5], greater than 10 µM; in [6] (Homo sapiens, MDA-MB-231, 72 h), greater than 10 µM.

In the case of `Cc1c2c(nc3cnc4ccccc4c13)-c1c(ccc3ccccc13)OC2`, the GI50 in assay [1] (Homo sapiens, ACHN, 72 h) was greater than 10 µM; in [2] it was greater than 10 µM; in [3] it was greater than 10 µM; in [4], greater than 10 µM; in assay [5] it was greater than 10 µM; in assay [6] (Homo sapiens, MDA-MB-231, 72 h) it was greater than 10 µM.

Regarding `Fc1ccc2c(c1)-c1nc3cnc4ccccc4c3cc1CO2`, the inhibition in assay [7] is 4.2%; in [9], 14.5% and 12.2%. The Ratio in assay [8] was determined as 1.32.

For `c1ccc2c(c1)OCc1cc3c(cnc4ccccc43)nc1-2`, the GI50 is greater than 10 µM in assay [1] (Homo sapiens, ACHN, 72 h); greater than 10 µM in assay [2]; greater than 10 µM in assay [3]; greater than 10 µM in [4]; greater than 10 µM in [5]; greater than 10 µM in [6] (Homo sapiens, MDA-MB-231, 72 h).

Regarding `Cc1ccc2c(c1)-c1nc3cnc4ccccc4c3c(C)c1CO2`, the GI50 in assay [1] (Homo sapiens, ACHN, 72 h) was greater than 10 µM; in [2], greater than 10 µM; in assay [3] it was greater than 10 µM; in assay [4], greater than 10 µM; in assay [5], greater than 10 µM; in [6] (Homo sapiens, MDA-MB-231, 72 h) it was greater than 10 µM.

For the compound `Cc1ccc2c(c1)-c1nc3cnc4ccccc4c3cc1CO2`, the GI50 in assay [1] (Homo sapiens, ACHN, 72 h) was greater than 10 µM; in assay [2] it was greater than 10 µM; in assay [3], greater than 10 µM; in [4] it was greater than 10 µM; in [5] it was greater than 10 µM; in [6] (Homo sapiens, MDA-MB-231, 72 h) it was greater than 10 µM.

As for `Clc1ccc2c(c1)-c1nc3cnc4ccccc4c3cc1CO2`, the GI50 in assay [1] was determined as 2.56 µM; in [2] it was 1.19 µM; in assay [3], 2.21 µM; in assay [4], 1.5 µM; in [5], 1.57 µM; in assay [6], 2.72 µM.

Consider `Cc1c2c(nc3cnc4ccccc4c13)-c1cc(F)ccc1OC2`, for which the GI50 in assay [1] (Homo sapiens, ACHN, 72 h) was greater than 10 µM; in assay [2] it was greater than 10 µM; in assay [3] it was greater than 10 µM; in assay [4], greater than 10 µM; in assay [5] it was greater than 10 µM; in assay [6] (Homo sapiens, MDA-MB-231, 72 h) it was greater than 10 µM.

As for `Cc1c2c(nc3cnc4ccccc4c13)-c1cc(Br)ccc1OC2`, the GI50 was greater than 10 µM in [1] (Homo sapiens, ACHN, 72 h); greater than 10 µM in assay [2]; greater than 10 µM in [3]; greater than 10 µM in assay [4]; greater than 10 µM in assay [5]; greater than 10 µM in assay [6] (Homo sapiens, MDA-MB-231, 72 h).

The values are drawn from ChEMBL document CHEMBL4229571, “Development of 13H-benzo[f]chromeno[4,3-b][1,7]naphthyridines and their salts as potent cytotoxic agents and topoisomerase I/IIα inhibitors” (2018).
